Measured values reported in ChEMBL document CHEMBL4725480 (ACS Med Chem Lett, 2020).
Calls of active or inactive are those of the source. No cut-off for these calls is given here.

Assays:
[1] = biological target: T1, NAD-dependent protein deacetylase sirtuin-2 (Homo sapiens, UniProt Q8IXJ6); experiment: Inhibition of N-terminal His-tagged human recombinant SIRT2 (55 to 356 residues) expressed in Escherichia coli Rossetta2 cells assessed as decrease in substrate deacetylation activity using QPK(acetyl-K) as substrate at 250 to 1000 uM incubated for 30 mins by fluorescence based analysis; conditions: 0.5 h, dose 250-1000 µM
T1 sequence (Q8IXJ6 whole entry): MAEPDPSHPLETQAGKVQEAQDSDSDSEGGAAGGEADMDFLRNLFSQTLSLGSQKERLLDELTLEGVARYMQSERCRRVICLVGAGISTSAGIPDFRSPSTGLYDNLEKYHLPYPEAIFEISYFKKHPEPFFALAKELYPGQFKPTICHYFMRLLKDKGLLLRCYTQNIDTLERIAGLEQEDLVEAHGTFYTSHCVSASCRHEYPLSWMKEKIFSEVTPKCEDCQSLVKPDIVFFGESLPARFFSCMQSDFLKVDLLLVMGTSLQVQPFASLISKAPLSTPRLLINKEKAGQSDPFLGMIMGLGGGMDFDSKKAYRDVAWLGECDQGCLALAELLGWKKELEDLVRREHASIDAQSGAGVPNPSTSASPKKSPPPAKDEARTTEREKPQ

[2] = biological target: NAD-dependent protein deacylase sirtuin-6 (Homo sapiens) (UniProt Q8N6T7); experiment: Activation of N-terminal His-tagged human SIRT6 (1 to 355 residues) expressed in Escherichia coli M15(pREP4) assessed as increase in deacetylation activity using acetyl-H3K9 peptide as substrate incubated for 2 hrs in presence of NAD+ by mass spectrometric analysis; conditions: filed as activator
Method in brief: (§1)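 Deacetylation measured by mass spectrometry using an unlabelled acetylated peptide that represents the physiological histone H3 Lys9 site (H3K9ac); compound tested across a dose range.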

[3] = biological target: NAD-dependent protein deacylase sirtuin-6 (Homo sapiens) (UniProt Q8N6T7); experiment: Activation of N-terminal His-tagged human SIRT6 (1 to 355 residues) expressed in Escherichia coli M15(pREP4) assessed as increase in deacetylation activity using acetyl-H3K9 peptide as substrate incubated for 2 hrs in presence of NAD+ by mass spectrometric analysis relative to control; method in brief: as §1
[4] = biological target: T2, NAD-dependent protein deacetylase sirtuin-1 (Homo sapiens, UniProt Q96EB6); experiment: Inhibition of N-terminal His-tagged human full length recombinant SIRT1 expressed in Escherichia coli at 250 to 1000 uM by fluorescence based analysis; conditions: dose 250-1000 µM
T2 sequence (Q96EB6 whole entry): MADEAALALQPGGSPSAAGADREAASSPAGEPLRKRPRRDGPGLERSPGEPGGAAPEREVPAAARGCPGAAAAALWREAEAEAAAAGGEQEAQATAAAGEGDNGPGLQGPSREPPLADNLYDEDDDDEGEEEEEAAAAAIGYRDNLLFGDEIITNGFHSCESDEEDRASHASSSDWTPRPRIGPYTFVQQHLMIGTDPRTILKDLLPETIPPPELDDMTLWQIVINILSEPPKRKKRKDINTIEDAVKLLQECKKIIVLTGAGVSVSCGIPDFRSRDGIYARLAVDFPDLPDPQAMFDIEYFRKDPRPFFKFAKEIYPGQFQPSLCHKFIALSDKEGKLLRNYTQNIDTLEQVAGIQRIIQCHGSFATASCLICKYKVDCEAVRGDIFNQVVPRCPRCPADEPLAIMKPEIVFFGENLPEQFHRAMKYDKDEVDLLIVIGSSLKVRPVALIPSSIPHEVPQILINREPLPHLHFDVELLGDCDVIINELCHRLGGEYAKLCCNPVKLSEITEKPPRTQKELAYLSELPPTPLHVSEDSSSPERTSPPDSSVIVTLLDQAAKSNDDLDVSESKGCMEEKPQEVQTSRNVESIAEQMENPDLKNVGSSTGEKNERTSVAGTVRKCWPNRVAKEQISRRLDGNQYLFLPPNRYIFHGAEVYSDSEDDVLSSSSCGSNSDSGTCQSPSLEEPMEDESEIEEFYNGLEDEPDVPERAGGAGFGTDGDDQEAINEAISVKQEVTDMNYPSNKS

[5] = biological target: NAD-dependent protein deacylase sirtuin-6 (Homo sapiens) (UniProt Q8N6T7); experiment: Activation of N-terminal His-tagged human SIRT6 (1 to 355 residues) expressed in Escherichia coli M15(pREP4) assessed as increase in deacetylation activity using FdL1 substrate peptide incubated for 1 hr in presence of NAD+ by fluorescence assay; conditions: filed as activator
Method in brief: (§2)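 Deacetylation assay with the fluorophore-labelled FdL substrate, run alongside a control for artificial effects from the compound interacting with the fluorophore; fluorescence read-out.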

[6] = biological target: NAD-dependent protein deacylase sirtuin-6 (Homo sapiens) (UniProt Q8N6T7); experiment: Activation of His-tagged N-terminal truncated human SIRT6 (13 to 355 residues) expressed in Escherichia coli BL21 (DE3) codon+ cells assessed as increase in deacetylation activity using acetyl-H3K9 peptide as substrate incubated for 2 hrs in presence of NAD+ by mass spectrometric analysis relative to control; conditions: filed as activator
[7] = biological target: NAD-dependent protein deacylase sirtuin-6 (Homo sapiens) (UniProt Q8N6T7); experiment: Activation of N-terminal His-tagged human SIRT6 (1 to 355 residues) expressed in Escherichia coli M15(pREP4) assessed as increase in substrate deacetylation activity using FdL1 substrate peptide at 250 to 1000 uM incubated for 1 hr in presence of NAD+ by fluorescence assay; conditions: filed as activator, dose microM 250-1000, time 1.0 hrs; method in brief: as §2
[8] = biological target: T3, NAD-dependent protein deacetylase sirtuin-3, mitochondrial (Homo sapiens, UniProt Q9NTG7); experiment: Inhibition of N-terminal His-tagged human recombinant SIRT3 (118 to 399 residues) expressed in Escherichia coli assessed as decrease in substrate deacetylation using QPK(acetyl-K) as substrate at 250 to 1000 uM incubated for 30 mins by fluorescence based analysis; conditions: 0.5 h, dose 250-1000 µM
T3 sequence (Q9NTG7 whole entry): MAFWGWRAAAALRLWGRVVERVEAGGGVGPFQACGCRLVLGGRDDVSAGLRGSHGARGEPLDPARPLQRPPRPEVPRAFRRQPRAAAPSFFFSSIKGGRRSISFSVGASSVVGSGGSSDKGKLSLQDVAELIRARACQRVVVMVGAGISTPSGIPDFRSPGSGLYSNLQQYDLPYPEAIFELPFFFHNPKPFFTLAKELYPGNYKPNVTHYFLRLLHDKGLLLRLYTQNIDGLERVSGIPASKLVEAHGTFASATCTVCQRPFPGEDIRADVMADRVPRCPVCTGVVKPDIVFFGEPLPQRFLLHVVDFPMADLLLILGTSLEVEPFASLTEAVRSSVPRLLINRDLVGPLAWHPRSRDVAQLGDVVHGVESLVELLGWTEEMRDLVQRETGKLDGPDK

Chain of NAD-dependent protein deacylase sirtuin-6 (Homo sapiens) (Q8N6T7 whole entry, the tested form may be a part): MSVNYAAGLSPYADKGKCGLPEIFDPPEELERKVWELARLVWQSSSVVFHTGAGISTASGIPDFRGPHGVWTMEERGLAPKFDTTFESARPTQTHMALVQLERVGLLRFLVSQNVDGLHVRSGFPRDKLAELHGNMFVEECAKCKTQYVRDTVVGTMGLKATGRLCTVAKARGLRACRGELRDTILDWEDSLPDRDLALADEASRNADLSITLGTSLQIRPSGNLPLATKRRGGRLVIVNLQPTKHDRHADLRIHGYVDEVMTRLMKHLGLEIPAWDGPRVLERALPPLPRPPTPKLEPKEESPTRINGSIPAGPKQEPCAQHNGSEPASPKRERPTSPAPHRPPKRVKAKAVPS

Structure (SMILES): CC(C)n1c(/C=C/C(O)CC(O)CC(=O)O)c(-c2ccc(F)cc2)c2ccccc21 (stereo not drawn) [FLUVASTATIN]
- inhibition (INH) [1]: Active
- Activity [2]: Dose-dependent effect
- fold change (FC) [3]: > 3
- inhibition (INH) [4]: Active
- Activity [5]: Active
- fold change (FC) [6]: 4
- Activity [7]: Active
- inhibition (INH) [8]: Active
